Reference: ChEMBL document CHEMBL1240420, “Synthesis and biological evaluation of cinnamido linked pyrrolo[2,1-c][1,4]benzodiazepines as antimitotic agents” (Eur J Med Chem, 2010)
pIC50: −log10 of the molar value. Structures can show the parent of a compound that is named as a salt. Active and inactive are the calls of the source. The calls are words filed in the database; no cut-off is given here.

Experiments:
COLO 205 = assay: Cytotoxicity against human COLO205 cells after 48 hrs by SRB assay; format: functional; details: COLO 205, 48 h
How it was run: (§1)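 Cells were grown in RPMI 1640 with 10% FBS and 2 mM L-glutamine, plated 24 h before dosing, then given continuous 48 h exposure at 0.1, 1, 10 and 100 µM in triplicate wells. Cells were fixed with cold TCA (10% final, 60 min, 4 °C), stained with 0.4% SRB in 1% acetic acid for 20 min, eluted with 10 mM Tris base, and read at 540/690 nm. GI50 was taken from [(Ti−Tz)/(C−Tz)]×100 = 50; three determinations were averaged.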

A549 = assay: Cytotoxicity against human A549 cells after 48 hrs by SRB assay; format: functional; details: A549, 48 h; how it was run: as §1
PC-3 = assay: Cytotoxicity against human PC3 cells after 48 hrs by SRB assay; format: functional; details: PC-3, 48 h; how it was run: as §1
ZR-75-1 = assay: Cytotoxicity against human ZR-75-1 cells after 48 hrs by SRB assay; format: functional; details: ZR-75-1, 48 h
How it was run: (§2)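 Cells grown in RPMI 1640 with 10% FBS and 2 mM L-glutamine, plated and left 24 h at 37 °C/5% CO2, then exposed continuously for 48 h to 0.1, 1, 10 and 100 µM in triplicate wells. Fixed with cold TCA (10% final), stained with 0.4% SRB, eluted with 10 mM Tris base, read at 540 nm (690 nm reference). GI50 from [(Ti−Tz)/(C−Tz)]×100 = 50; mean of three determinations.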

MCF7 [1] = assay: Cytotoxicity against human MCF7 cells after 48 hrs by SRB assay; format: functional; details: MCF7, 48 h; how it was run: as §1
SiHa = assay: Cytotoxicity against human SiHa cells after 48 hrs by SRB assay; format: functional; how it was run: as §2
[2] = Cytotoxicity against human DWD cells after 48 hrs by SRB assay; format: functional; how it was run: as §1
A2780 = assay: Cytotoxicity against human A2780 cells after 48 hrs by SRB assay; format: functional; details: A2780, 48 h; how it was run: as §1
[3] = Cytotoxicity against human GURAV cells after 48 hrs by SRB assay; format: functional; how it was run: as §1
HOP-62 = assay: Cytotoxicity against human HOP62 cells after 48 hrs by SRB assay; format: functional; details: HOP-62, 48 h; how it was run: as §1
KB = assay: Cytotoxicity against human KB cells after 48 hrs by SRB assay; format: functional; how it was run: as §1
MCF7 [4] = assay: Cell cycle arrest in human MCF7 cells assessed as accumulation at G2/M phase after 48 hrs using FITC/propidium iodide staining by flow cytometry; format: functional, cell-based
How it was run: (§3)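 MCF7 cells in 6-well plates were exposed for 48 h, harvested with trypsin–EDTA, and fixed in ice-cold 70% ethanol at 4 °C for 30 min. They were then stained with a propidium iodide solution containing trisodium citrate and Triton X-100 for 30 min in the dark. DNA content was read by flow cytometry on 20,000 events, and cells were scored by cell-cycle phase from histograms.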

MCF7 [5] = assay: Induction of apoptosis in human MCF7 cells assessed as nuclear condensation at 2 uM after 48 hrs by fluorescence microscopy; format: functional, cell-based
How it was run: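 MCF7 cells on cover slips in 6-well plates treated 48 h at 1–3 µM. Nocodazole and podophyllotoxin (1 µM) served as controls. Fixed in 3% paraformaldehyde/0.02% glutaraldehyde, stained with Hoechst (5 µM, 30 min), washed in PBS and imaged by fluorescence microscopy with DAPI filters. Five fields of view examined.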

Bos taurus = organism: Bos taurus; assay: Inhibition of bovine tubulin at 2.5 uM after 3 hrs relative to control
Tubulin (Homo sapiens) = Tubulin (Homo sapiens) (UniProt P68371+Q9H4B7+P0DPH7+P68366+Q13509+Q71U36+P04350+Q3ZCM7+P07437+P68363+Q9BQE3+Q6PEY2+Q13885+Q9BVA1+Q9BUF5); assay: Inhibition of tubulin polymerization in human MCF7 cells at 2.5 uM by immunohistochemistry; format: cell-based
How it was run: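 MCF7 cells on glass cover slips exposed 48 h to 2.5 µM. Fixed with 3% paraformaldehyde/0.02% glutaraldehyde, permeabilized in −20 °C methanol, blocked with 1% BSA. Stained with mouse monoclonal anti-tubulin plus FITC secondary, then confocal imaging of microtubule network integrity. Nocodazole and taxol (2.5 µM) run as controls; untreated cells as baseline.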

[6] = Inhibition of bovine tubulin after 3 hrs; design: species or system Bos taurus
How it was run: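 Bovine brain tubulin purified by three polymerization/depolymerization cycles. A340 read every 2 min for 3 h at 37 °C, nocodazole as control. IC50 taken as the concentration halving assembly versus control.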

MCF7 [7] = assay: Cell cycle arrest in human MCF7 cells assessed as accumulation at G0 phase after 48 hrs using FITC/propidium iodide staining by flow cytometry; format: functional, cell-based; how it was run: as §3

Row | inhibition (Bos taurus) | inhibition (Tubulin (Homo sapiens)) | pIC50 [6] | Compound | GI50 (COLO 205) | GI50 (A549) | GI50 (PC-3) | GI50 (ZR-75-1) | GI50 (MCF7 [1]) | GI50 (SiHa) | GI50 [2] | GI50 (A2780) | GI50 [3] | GI50 (HOP-62) | GI50 (KB) | Activity (MCF7 [4]) | Activity (MCF7 [5]) | Activity (MCF7 [7])
1 | – | – | – | COc1cc(/C=C/C(=O)N2CCN(C(=O)c3cc(OC)c(OC)c(OC)c3)CC2)ccc1OCCCCCOc1cc2c(cc1OC)C(=O)N1CCC[C@H]1C=N2 | < 100 nM | 110 nM | 140 nM | 140 nM | 130 nM | 140 nM | < 100 nM | 110 nM | 130 nM | 150 nM | 120 nM | – | – | –
2 | – | – | – | COc1cc(/C=C/C(=O)N2CCOCC2)ccc1OCCCOc1cc2c(cc1OC)C(=O)N1CCC[C@H]1C=N2 | 100 nM | < 100 nM | 130 nM | 120 nM | < 100 nM | 120 nM | < 100 nM | < 100 nM | 100 nM | 140 nM | < 100 nM | – | – | –
3 | 40% | Active | 4.79 | COc1cc(/C=C/C(=O)N2CCOCC2)ccc1OCCCCOc1cc2c(cc1OC)C(=O)N1CCC[C@H]1C=N2 | 120 nM | 110 nM | 140 nM | 150 nM | 140 nM | 140 nM | < 100 nM | 120 nM | 130 nM | 160 nM | 130 nM | Active | Active | Active
4 | – | – | – | COc1cc2c(cc1O)N=C[C@@H]1CCCN1C2=O | 110 nM | 160 nM | 200 nM | – | 170 nM | 170 nM | – | 140 nM | 160 nM | 150 nM | 170 nM | – | – | –
5 | – | – | – | COc1cc(/C=C/C(=O)N2CCOCC2)ccc1OCCCCCCOc1cc2c(cc1OC)C(=O)N1CCC[C@H]1C=N2 | 150 nM | < 100 nM | 170 nM | 140 nM | 150 nM | < 100 nM | 150 nM | < 100 nM | < 100 nM | < 100 nM | < 100 nM | – | – | –
6 | – | – | – | COc1cc(/C=C/C(=O)N2CCN(C(=O)/C=C/c3ccc(OCCCOc4cc5c(cc4OC)C(=O)N4CCC[C@H]4C=N5)c(OC)c3)CC2)ccc1OCCCOc1cc2c(cc1OC)C(=O)N1CCC[C@H]1C=N2 | < 100 nM | < 100 nM | 150 nM | < 100 nM | < 100 nM | 160 nM | < 100 nM | 120 nM | 140 nM | 150 nM | 140 nM | – | – | –
7 | – | – | – | COc1cc(/C=C/C(=O)N2CCN(C(=O)c3cc(OC)c(OC)c(OC)c3)CC2)ccc1OCCCCCCOc1cc2c(cc1OC)C(=O)N1CCC[C@H]1C=N2 | 2100 nM | 160 nM | 1900 nM | 210 nM | 180 nM | 2500 nM | 170 nM | 180 nM | 1900 nM | 2600 nM | 1900 nM | – | – | –
8 | – | – | – | COc1cc(/C=C/C(=O)N2CCN(C(=O)/C=C/c3ccc(OCCCCCCOc4cc5c(cc4OC)C(=O)N4CCC[C@H]4C=N5)c(OC)c3)CC2)ccc1OCCCCCCOc1cc2c(cc1OC)C(=O)N1CCC[C@H]1C=N2 | < 100 nM | 150 nM | 150 nM | 210 nM | 1900 nM | < 100 nM | < 100 nM | < 100 nM | < 100 nM | < 100 nM | < 100 nM | – | – | –
9 | 40% | Active | 4.55 | COc1cc(/C=C/C(=O)N2CCN(C(=O)/C=C/c3ccc(OCCCCOc4cc5c(cc4OC)C(=O)N4CCC[C@H]4C=N5)c(OC)c3)CC2)ccc1OCCCCOc1cc2c(cc1OC)C(=O)N1CCC[C@H]1C=N2 | 150 nM | < 100 nM | 160 nM | 150 nM | 150 nM | < 100 nM | 120 nM | < 100 nM | < 100 nM | < 100 nM | < 100 nM | Active | Active | Active
10 | – | – | – | COc1cc(/C=C/C(=O)N2CCOCC2)ccc1OCCCCCOc1cc2c(cc1OC)C(=O)N1CCC[C@H]1C=N2 | < 100 nM | < 100 nM | < 100 nM | < 100 nM | < 100 nM | 170 nM | < 100 nM | 140 nM | 160 nM | 170 nM | 150 nM | – | – | –
11 | – | – | – | COc1cccc2c1C(=O)c1c(O)c3c(c(O)c1C2=O)C[C@@](O)(C(=O)CO)C[C@@H]3O[C@H]1C[C@H](N)[C@H](O)[C@H](C)O1 [DOXORUBICIN HYDROCHLORIDE] | 130 nM | < 100 nM | 160 nM | 120 nM | < 100 nM | 150 nM | 120 nM | < 100 nM | 140 nM | 120 nM | 130 nM | – | – | –
12 | – | – | – | COc1cc(/C=C/C(=O)N2CCN(C(=O)/C=C/c3ccc(OCCCCCOc4cc5c(cc4OC)C(=O)N4CCC[C@H]4C=N5)c(OC)c3)CC2)ccc1OCCCCCOc1cc2c(cc1OC)C(=O)N1CCC[C@H]1C=N2 | < 100 nM | 110 nM | < 100 nM | < 100 nM | 1000 nM | 2000 nM | < 100 nM | 160 nM | 2300 nM | 180 nM | 2000 nM | – | – | –
13 | – | – | – | COc1cc(/C=C/C(=O)N2CCN(C(=O)c3cc(OC)c(OC)c(OC)c3)CC2)ccc1OCCCCOc1cc2c(cc1OC)C(=O)N1CCC[C@H]1C=N2 | < 100 nM | 120 nM | < 100 nM | 150 nM | 140 nM | 170 nM | 110 nM | 150 nM | 110 nM | 170 nM | 150 nM | – | – | –
